Calls of active or inactive are those of the source.
What was measured:
SGBS [1] = assay: Upregulation of PPARgamma gene expression in human preadipocyte derived from Simpson-Golabi-Behmel syndrome (SGBS) patient at 25 uM measured for 12 days by qRT-PCR analysis; format: functional, cell-based
How it was run: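 SGBS cells grown 4 days in biotin/D-pantothenate medium, then differentiated without FBS (apo-transferrin, insulin, T3, hydrocortisol, IBMX, dexamethasone) with 25 μM compound or 0.1 % DMSO added from day 0. After 4 days, switched to maintenance medium without IBMX/dexamethasone, renewed day 8. qPCR on days 0, 4, 8, 12, normalized to TBP (comparative threshold) and to day 0. Minimum three biological replicates in duplicate, mean ± SEM.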

[2] = molecular target: T1, Peroxisome proliferator-activated receptor alpha (Homo sapiens) (UniProt Q07869); assay: Agonist activity at PPARalpha in human Huh7 cells assessed as PPARA mRNA expression at 50 uM measured after 18 hrs by qRT-PCR analysis; format: cell-based
T1 sequence (whole entry): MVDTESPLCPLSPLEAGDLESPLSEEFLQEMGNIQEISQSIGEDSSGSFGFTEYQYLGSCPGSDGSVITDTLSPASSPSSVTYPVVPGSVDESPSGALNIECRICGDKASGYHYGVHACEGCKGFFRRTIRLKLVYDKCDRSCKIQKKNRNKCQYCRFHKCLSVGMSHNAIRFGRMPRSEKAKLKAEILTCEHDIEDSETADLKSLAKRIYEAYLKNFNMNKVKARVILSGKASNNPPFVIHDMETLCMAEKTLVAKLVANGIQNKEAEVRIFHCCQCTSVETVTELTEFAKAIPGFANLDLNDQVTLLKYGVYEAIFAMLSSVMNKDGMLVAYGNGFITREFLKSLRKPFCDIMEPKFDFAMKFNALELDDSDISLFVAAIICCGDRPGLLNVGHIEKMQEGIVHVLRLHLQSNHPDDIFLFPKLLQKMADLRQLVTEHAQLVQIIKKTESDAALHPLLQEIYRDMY
How it was run: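 Treatment for 18 h at 50 μM (or 1 μM for the 1 μM agents), DMSO vehicle. Harvested for qPCR. mRNA normalized to TBP by the comparative threshold method, expressed relative to DMSO control. Two biological replicates run in duplicate, mean ± SEM. Primary hepatocytes came from male C57BL/6N mice aged 7–8 weeks, isolated by portal-vein perfusion and digestion, seeded on collagen I and used on day 2. HuH-7 cells were kept in DMEM with 10% FBS and ITS.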

[3] = molecular target: T2, Peroxisome proliferator-activated receptor gamma (Homo sapiens, UniProt P37231); assay: Agonist activity at full length human FLAG-tagged GAL4-DBD fused PPARgamma LBD (205 to 505 residues) expressed in COS1 cells measured after 18 hrs by dual luciferase reporter gene assay; format: cell-based
T2 sequence (P37231 whole entry): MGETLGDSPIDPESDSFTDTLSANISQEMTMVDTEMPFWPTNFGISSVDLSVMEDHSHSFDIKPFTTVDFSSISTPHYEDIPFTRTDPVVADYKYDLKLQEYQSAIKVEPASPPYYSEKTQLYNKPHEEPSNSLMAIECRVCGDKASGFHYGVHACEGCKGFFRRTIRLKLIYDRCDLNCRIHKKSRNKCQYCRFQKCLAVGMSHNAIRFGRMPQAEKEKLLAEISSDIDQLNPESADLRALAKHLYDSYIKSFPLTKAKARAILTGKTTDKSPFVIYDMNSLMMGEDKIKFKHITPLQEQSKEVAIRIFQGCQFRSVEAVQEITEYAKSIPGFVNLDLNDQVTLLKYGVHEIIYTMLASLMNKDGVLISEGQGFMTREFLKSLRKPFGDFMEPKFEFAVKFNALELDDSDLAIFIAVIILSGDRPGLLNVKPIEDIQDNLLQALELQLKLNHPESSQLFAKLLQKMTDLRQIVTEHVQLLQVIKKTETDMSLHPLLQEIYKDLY
How it was run: (§1)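 Dose-response in COS-1 cells transfected with GAL4-DBD–human PPARα or PPARγ LBD, a 5×UAS-SV40 firefly reporter and pRL-CMV. Cells were treated with increasing concentrations in 0.1% DMSO (final) 6 h post-transfection, then for 18 h. Firefly/Renilla ratio, normalized to GAL4-only activity. EC50 was taken from a sigmoidal dose-response fit. At least three independent transfections in quadruplicate.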

SGBS [4] = assay: Upregulation of FABP4 gene expression in human preadipocyte derived from Simpson-Golabi-Behmel syndrome (SGBS) patient at 25 uM measured for 12 days by qRT-PCR analysis; format: functional, cell-based
How it was run: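 SGBS cells were differentiated with serum-free induction medium containing 25 μM test agent, 2 μM rosiglitazone or 0.1% DMSO from day 0. IBMX and dexamethasone were removed on day 4 and medium was renewed on day 8. RNA was taken on days 0, 4, 8 and 12 for qPCR, normalized to TBP and to day 0. At least three biological replicates in duplicate, two-way ANOVA with Bonferroni.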

COS-1 = assay: Cytotoxicity against African green monkey COS1 cells assessed as reduction in cell viability at 10^-3 M by XTT based assay relative to control; details: chlorocebus aethiops, cos-1, 1000 µM
How it was run: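 COS-1 cells were treated across the same concentration series as the GAL4 dose-response runs. Cytotoxicity was measured as LDH released into medium (absorbance 492/750 nm) and by XTT viability assay (absorbance 450/690 nm). Results expressed relative to control.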

[5] = molecular target: T3, Peroxisome proliferator-activated receptor alpha (Homo sapiens, UniProt Q07869); assay: Agonist activity at full length human FLAG-tagged GAL4-DBD fused PPARalpha LBD (168 to 468 residues) expressed in COS1 cells measured after 18 hrs by dual luciferase reporter gene assay; format: cell-based; how it was run: as §1
T3 sequence (Q07869 whole entry): T1 sequence (whole entry)

[6] = molecular target: T1, Peroxisome proliferator-activated receptor alpha (Homo sapiens); assay: Agonist activity at full length human FLAG-tagged GAL4-DBD fused PPARalpha LBD (168 to 468 residues) expressed in COS1 cells at 25 to 50 uM measured after 18 hrs by dual luciferase reporter gene assay relative to pirinixic acid; format: cell-based
How it was run: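 COS-1 cells were transfected with GAL4-DBD–PPARα-LBD, a 5×UAS luciferase reporter and a Renilla control. After 6 h, cells were treated with 0, 25 or 50 μM test compound or pirinixic acid in 0.1% DMSO (final) for 18 h. Dual-luciferase read-out, firefly/Renilla ratio, normalized to DMSO control and GAL4.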

CCCCCCCc1cc(CCCCCC(=O)O)no1
Activity (SGBS [1]): Active | Activity [2]: inactive | EC50 [3]: 2000 µM | Activity (SGBS [4]): Active | Activity (COS-1): 40% | EC50 [5]: 47 µM | fold change (FC) [6]: 2.5

From ChEMBL document CHEMBL4393735, “Molecular modelling, synthesis, and biological evaluations of a 3,5-disubstituted isoxazole fatty acid analogue as a PPARα-selective agonist” (Bioorg Med Chem, 2019)
